pIC50: −log10 of the molar value. Activity calls are given as the source filed them. No cut-off for these calls is given here.
Tests used:
[1] = system: HeLa; experiment: Antiproliferative activity against human HeLa cells after 48 hrs by MTT assay; assay type: functional
Summary of the method: (§1)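 MTT assay: cells attached 4–6 h at 37 °C, 5% CO2, then exposed 48 h to graded concentrations from DMSO stocks; 5 mg/mL MTT added for 4 h, formazan dissolved in DMSO, absorbance at 490 nm. GI50 from log plot of percent of control versus concentration; mean of three independent experiments.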

[2] = system: A549; experiment: Antiproliferative activity against human A549 cells after 48 hrs by MTT assay; assay type: functional; summary of the method: as §1
[3] = system: LoVo; experiment: Antiproliferative activity against human LoVo cells after 48 hrs by MTT assay; assay type: functional; summary of the method: as §1
[4] = molecular target: Aurora kinase B (Homo sapiens, UniProt Q96GD4); experiment: Inhibition of Aurora B (unknown origin) using kemptide acetate salt as substrate after 30 mins by kinase-Glo luminescence method
Aurora kinase B, sequence (Q96GD4 whole entry): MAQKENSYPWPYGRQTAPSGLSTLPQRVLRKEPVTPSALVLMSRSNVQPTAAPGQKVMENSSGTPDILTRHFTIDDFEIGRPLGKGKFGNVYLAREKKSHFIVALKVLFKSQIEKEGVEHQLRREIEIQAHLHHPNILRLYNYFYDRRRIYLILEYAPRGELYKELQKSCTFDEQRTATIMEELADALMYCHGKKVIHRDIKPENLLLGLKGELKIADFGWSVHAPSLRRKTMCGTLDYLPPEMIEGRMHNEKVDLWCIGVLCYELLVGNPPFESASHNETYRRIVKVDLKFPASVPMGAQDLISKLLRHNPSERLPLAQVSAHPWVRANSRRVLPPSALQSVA

[5] = system: HepG2; experiment: Antiproliferative activity against human HepG2 cells after 48 hrs by MTT assay; assay type: functional; summary of the method: as §1
[6] = molecular target: T1, Aurora kinase A (Homo sapiens, UniProt O14965); experiment: Inhibition of Aurora A (unknown origin) using kemptide acetate salt as substrate after 30 mins by kinase-Glo luminescence method
T1 sequence (O14965 whole entry): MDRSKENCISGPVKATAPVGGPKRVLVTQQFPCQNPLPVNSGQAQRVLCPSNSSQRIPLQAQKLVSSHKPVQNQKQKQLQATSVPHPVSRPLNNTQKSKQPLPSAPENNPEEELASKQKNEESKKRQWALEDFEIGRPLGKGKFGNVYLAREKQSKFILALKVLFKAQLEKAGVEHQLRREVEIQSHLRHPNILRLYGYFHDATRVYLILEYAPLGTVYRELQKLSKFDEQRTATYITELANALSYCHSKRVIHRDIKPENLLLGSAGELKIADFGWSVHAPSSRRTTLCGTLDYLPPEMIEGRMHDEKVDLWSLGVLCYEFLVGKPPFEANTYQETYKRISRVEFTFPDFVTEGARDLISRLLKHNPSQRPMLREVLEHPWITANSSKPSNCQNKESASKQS

[7] = system: HeLa; experiment: Cell cycle arrest in human HeLa cells assessed as accumulation at S phase at 5 uM after 12 hrs by propidium iodide staining-based flow cytometric analysis (reference value: 5.74%); assay type: functional
Summary of the method: (§2)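 HeLa cells exposed 12 h to 1 or 5 μM compound diluted from DMSO (DMSO control), fixed, stained with propidium iodide; DNA content measured by flow cytometry and G1, S, G2/M fractions calculated from the DNA histogram.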

[8] = system: HeLa; experiment: Cell cycle arrest in human HeLa cells assessed as accumulation at G2/M phase at 5 uM after 12 hrs by propidium iodide staining-based flow cytometric analysis (reference value: 23.57%); assay type: functional; summary of the method: as §2
[9] = system: HeLa; experiment: Cell cycle arrest in human HeLa cells assessed as accumulation at G1 phase at 5 uM after 12 hrs by propidium iodide staining-based flow cytometric analysis (reference value: 70.68%); assay type: functional; summary of the method: as §2
[10] = system: HeLa; experiment: Cell cycle arrest in human HeLa cells assessed as decrease in cyclin B1 protein expression at 5 uM after 12 hrs by Western blot analysis; assay type: functional, cell-based
Summary of the method: (§3)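 HeLa cells treated 12 h (0.1, 1, 5 μM for apoptosis proteins); lysed in Tris pH 7.5/NP-40/SDS buffer with protease inhibitors, equal protein on 10% SDS-PAGE, PVDF, 5% BSA block, primary antibodies overnight at 4 °C, β-actin loading control; mean ± SD.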

[11] = system: HeLa; experiment: Induction of microtubule disruption in human HeLa cells at 1 uM after 24 hrs by DAPI staining based immunofluorescence microscopic analysis; assay type: functional, cell-based
Summary of the method: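 HeLa cells on coverslips treated 24 h (0.1 or 1 μM; DMSO control); fixed in 4% paraformaldehyde, permeabilised in 0.1% Triton X-100 with 2% BSA, anti-α-tubulin overnight at 4 °C, FITC secondary 2 h room temperature, DAPI for DNA; confocal imaging.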

[12] = system: HeLa; experiment: Cell cycle arrest in human HeLa cells assessed as decrease in cdc2 protein expression at 5 uM after 12 hrs by Western blot analysis; assay type: functional, cell-based; summary of the method: as §3

| SMILES | GI50 [1] [µM] | GI50 ([2]; A549, 48 h) [µM] | GI50 [3] [µM] | pIC50 [4] | GI50 ([5]; HepG2, 48 h) [µM] | pIC50 [6] | GI50 [2] [µM] | Activity [7] [%] | Activity [8] [%] | Activity [9] [%] | Activity [10] | Activity [11] | GI50 [5] [µM] | Activity [12] |
| --- | --- | --- | --- | --- | --- | --- | --- | --- | --- | --- | --- | --- | --- | --- |
| CC1(C)CC(NC(=O)c2ccc(Nc3ncc([N+](=O)[O-])c(Nc4cccc(Cl)c4)n3)cc2)CC(C)(C)N1[O] | 43.2 | 31.3 | 67.8 | 7.71 | 42.1 | 9.21 |  |  |  |  |  |  |  |  |
| Cc1cc(Nc2cc(N3CCN(C)CC3)nc(Sc3ccc(NC(=O)C4CC4)cc3)n2)n[nH]1 | 46.2 |  | 45.3 |  |  |  | 35.8 | 26.6 | 39 | 34.4 | Active | inactive | 53.3 | Active |
| CN1CCC(NC(=O)c2ccc(Nc3ncc(F)c(Nc4ccc(C(=O)Nc5ccccc5Cl)cc4)n3)cc2)CC1 | 11.3 | 8.9 | 12.4 | 7.31 | 13.4 | 8.64 |  |  |  |  |  |  |  |  |
| CC1(C)CC(NC(=O)c2ccc(Nc3ncc(F)c(Nc4ccccc4Cl)n3)cc2)CC(C)(C)N1[O] | 8.4 | 2.3 | 2.7 | 8.95 | 1.2 | 9.74 |  |  |  |  |  |  |  |  |
| CC1(C)CC(NC(=O)c2ccc(Nc3ncc([N+](=O)[O-])c(Nc4ccccc4O)n3)cc2)CC(C)(C)N1[O] | 13.9 | 11.2 | 28.3 | 7.95 | 3.7 | 8.07 |  |  |  |  |  |  |  |  |
| CC1(C)CC(NC(=O)c2ccc(Nc3ncc([N+](=O)[O-])c(Nc4ccc(C(=O)Nc5cccc(Cl)c5)cc4)n3)cc2)CC(C)(C)N1[O] | 49.5 | 14.2 | 39.6 | 7.57 | 12.5 | 9.96 |  |  |  |  |  |  |  |  |
| CC1(C)CC(NC(=O)c2ccc(Nc3ncc([N+](=O)[O-])c(Nc4ccccc4Cl)n3)cc2)CC(C)(C)N1[O] | 53.1 | 2.8 | 35.2 | 8.48 | 3.7 | 8.73 |  |  |  |  |  |  |  |  |
| CC1(C)CC(NC(=O)c2ccc(Nc3ncc([N+](=O)[O-])c(Nc4ccc(O)cc4)n3)cc2)CC(C)(C)N1[O] | 34.3 | 14.3 | 43.8 | 8.46 | 21.5 | 9.23 |  |  |  |  |  |  |  |  |
| CC1(C)CC(NC(=O)c2ccc(Nc3ncc([N+](=O)[O-])c(Nc4cccc(O)c4)n3)cc2)CC(C)(C)N1[O] | 36.5 | 13.2 | 39.6 | 8.46 | 21.7 | 9.85 |  |  |  |  |  |  |  |  |
| CC1(C)CC(NC(=O)c2ccc(Nc3nc(Nc4ccc(C(=O)O)cc4)ncc3Cl)cc2)CC(C)(C)N1[O] | 56.5 |  | 56.6 |  |  |  | > 100 |  |  |  |  |  | 48.2 |  |
| CC1(C)CC(NC(=O)c2ccc(Nc3ncc([N+](=O)[O-])c(Nc4ccc(C(=O)Nc5ccccc5Cl)cc4)n3)cc2)CC(C)(C)N1[O] | 23.2 | 2.5 | 28.5 | 8.51 | 3.4 | 8.26 |  |  |  |  |  |  |  |  |
| CC1(C)CC(NC(=O)c2ccc(Nc3nc(Nc4ccc(C(=O)O)cc4)ncc3F)cc2)CC(C)(C)N1[O] | 21.3 |  | 65.3 |  |  |  | 18.5 |  |  |  |  |  | 26.8 |  |
| CC1(C)CC(NC(=O)c2ccc(Nc3nc(Nc4ccc(C(=O)O)cc4)ncc3[N+](=O)[O-])cc2)CC(C)(C)N1[O] | 27.3 |  | 27.4 |  |  |  | 29.6 |  |  |  |  |  | 11.8 |  |
| CC1(C)CC(NC(=O)c2ccc(Nc3nc(Nc4ccc(C(=O)O)cc4)ncc3Br)cc2)CC(C)(C)N1[O] | > 100 |  | > 100 |  |  |  | > 100 |  |  |  |  |  | 35.8 |  |
| CC1(C)CC(NC(=O)c2ccc(Nc3ncc([N+](=O)[O-])c(Nc4ccc(C(=O)Nc5ccc(Cl)cc5)cc4)n3)cc2)CC(C)(C)N1[O] | 53 | 17.2 | 46.3 | 9.17 | 24.1 | 7.70 |  |  |  |  |  |  |  |  |
| CC1(C)CC(NC(=O)c2ccc(Nc3ncc(Cl)c(Nc4ccccc4Cl)n3)cc2)CC(C)(C)N1[O] | 10.2 | 3.6 | 3.2 | 9.54 | 1.6 | 9.72 |  |  |  |  |  |  |  |  |
| CC1(C)CC(NC(=O)c2ccc(Nc3ncc([N+](=O)[O-])c(Nc4ccc(Cl)cc4)n3)cc2)CC(C)(C)N1[O] | 33.3 | 5.6 | 27.8 | 9.47 | 13 | 8.79 |  |  |  |  |  |  |  |  |
| CC1(C)CC(NC(=O)c2ccc(Nc3ncc(Br)c(Nc4ccccc4Cl)n3)cc2)CC(C)(C)N1[O] | 9.6 | 3.8 | 3.2 | 8.57 | 2.1 | 9.34 |  |  |  |  |  |  |  |  |

Source: ChEMBL document CHEMBL4308900, “Synthesis and identification of 2,4-bisanilinopyrimidines bearing 2,2,6,6-tetramethylpiperidine-N-oxyl as potential Aurora A inhibitors” (Bioorg Med Chem, 2019)
